In ChEMBL document CHEMBL1149435, “Inactivation of S-adenosyl-L-homocysteine hydrolase by 6'-cyano-5',6'-didehydro-6'-deoxyhomoadenosine and 6'-chloro-6'-cyano-5',6'-didehydro-6'-deoxyhomoadenosine. Antiviral and cytotoxic effects” (J Med Chem, 2006):
Converted amounts (≈) assume the structure as drawn.

Assays:
Cytomegalovirus [1] = test: Antiviral activity against Cytomegalovirus AD169 in human embryonic lung cells; assay type: functional, organism-based; conditions: Human betaherpesvirus 5, AD169, lung
In short: (§1)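 Human embryonic lung cell cultures were infected with cytomegalovirus, and the effect on viral plaque formation was scored. EC50 is the concentration, in µg/mL, that reduced virus plaque formation by 50%.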

Cytomegalovirus [2] = test: Antiviral activity against Cytomegalovirus Davis in human embryonic lung cells; assay type: functional, organism-based; conditions: Human betaherpesvirus 5, Davis; in short: as §1
Human alphaherpesvirus 3 [3] = test: Antiviral activity against TK+ VZV OKA in human embryonic lung cells; assay type: functional, organism-based; conditions: Human alphaherpesvirus 3, OKA
Human alphaherpesvirus 3 [4] = test: Antiviral activity against TK- VZV 07/10 in human embryonic lung cells; assay type: functional, organism-based; conditions: Human alphaherpesvirus 3, 07/10, lung
HEL [5] = test: Cytotoxicity as determined by alteration in the cell morphology of HEL cells; assay type: functional; conditions: Homo sapiens
In short: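 Human embryonic lung cells were examined by microscope for changes in morphology. MCC is the minimum concentration, in µg/mL, that caused a microscopically detectable alteration of cell morphology.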

HEL [6] = test: Cytotoxicity against HEL cells; assay type: functional; conditions: Homo sapiens
In short: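 Cytotoxicity was measured in human embryonic lung cells as inhibition of cell growth. CC50 is the concentration, in µg/mL, that reduced cell growth by 50%.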

Adenosylhomocysteinase = Adenosylhomocysteinase (Homo sapiens, UniProt P23526); test: Inhibitory activity against AdoHcy Hydrolase
In short: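 Purified recombinant placental AdoHcy hydrolase was preincubated with inhibitor at several concentrations in assay buffer at 37 °C. Remaining activity was measured in the synthetic direction. Ki and kinact came from the Kitz–Wilson method. […] Irreversibility was checked by 24 h dialysis.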

Adenosylhomocysteinase, sequence (P23526 whole entry): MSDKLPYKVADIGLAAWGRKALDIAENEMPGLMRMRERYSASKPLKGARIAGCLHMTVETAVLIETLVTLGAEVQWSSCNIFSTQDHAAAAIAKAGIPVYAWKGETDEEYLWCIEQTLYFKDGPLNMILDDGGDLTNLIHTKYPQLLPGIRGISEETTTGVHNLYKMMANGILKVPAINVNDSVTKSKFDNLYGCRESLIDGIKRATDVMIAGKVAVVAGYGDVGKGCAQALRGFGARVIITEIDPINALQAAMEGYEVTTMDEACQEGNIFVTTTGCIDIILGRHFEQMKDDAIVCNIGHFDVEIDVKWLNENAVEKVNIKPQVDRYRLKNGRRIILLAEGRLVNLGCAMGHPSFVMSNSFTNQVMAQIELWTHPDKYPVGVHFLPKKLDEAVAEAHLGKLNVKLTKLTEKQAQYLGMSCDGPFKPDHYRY

SMILES	EC50 (Cytomegalovirus [1]) [µg/mL]	EC50 (Cytomegalovirus [2]) [µg/mL]	EC50 (Human alphaherpesvirus 3 [3]) [µg/mL]	EC50 (Human alphaherpesvirus 3 [4]) [µg/mL]	MCC (HEL [5]) [µg/mL]	CC50 (HEL [6]) [µg/mL]	Ki (Adenosylhomocysteinase) [µM]
N#C/C=C/[C@H]1O[C@@H](n2cnc3c(N)ncnc32)[C@H](O)[C@@H]1O	> 20	> 20	> 20	> 20	≥ 20	11 (≈ 38.2 µM)	
Nc1nc2c(ncn2COC(CO)CO)c(=O)[nH]1 [GANCICLOVIR]	3.2 (≈ 12.5 µM)	3.2 (≈ 12.5 µM)			≥ 400	34 (≈ 133 µM)	
Nc1ccn(C[C@@H](CO)OCP(=O)(O)O)c(=O)n1.O.O [CIDOFOVIR]	0.49	0.64			≥ 400	23	
O=c1[nH]c(=O)n([C@H]2C[C@H](O)[C@@H](CO)O2)cc1/C=C/Br [BRIVUDINE]			0.0051 (≈ 0.0153 µM)	149 (≈ 447 µM)	> 400	> 200	
N#C/C=C\[C@H]1O[C@@H](n2cnc3c(N)ncnc32)[C@H](O)[C@@H]1O	> 20	> 20	> 20	> 20	100	> 20	
Nc1nc2c(ncn2COCCO)c(=O)[nH]1 [ACYCLOVIR]					> 400	118 (≈ 524 µM)	
N#C/C(Cl)=C\[C@H]1O[C@@H](n2cnc3c(N)ncnc32)[C@H](O)[C@@H]1O	> 20	> 20	11 (≈ 34.1 µM)	17 (≈ 52.7 µM)	100	1.2 (≈ 3.72 µM)	17
